Assay results: ChEMBL document CHEMBL1130998, “Structure-activity requirements for flavone cytotoxicity and binding to tubulin” (J Med Chem, 1998)

Columns and labels:
[1] = test system: Panel NCI-60 (60 carcinoma cell lines); experiment: In vitro cytotoxic potency against NCI-60 human tumor cell line; assay type: functional
[2] = target: Tubulin (Homo sapiens) (UniProt P68371+Q9H4B7+P0DPH7+P68366+Q13509+Q71U36+P04350+Q3ZCM7+P07437+P68363+Q9BQE3+Q6PEY2+Q13885+Q9BVA1+Q9BUF5); experiment: In vitro inhibition of binding of [3H]colchicine to tubulin at 50 mM.; assay type: protein-complex assay
[3] = target: Tubulin; experiment: In vitro inhibitory activity against tubulin polymerization (10 uM); assay type: protein-complex assay
[4] = target: T1, Tubulin (Bos taurus) (UniProt Q6B856+Q862L2+Q862F3); experiment: In vitro inhibition of binding of [3H]colchicine to tubulin (10 uM) at compound concentration of 50 mM; assay type: protein assay
[5] = target: T1, Tubulin (Bos taurus); experiment: In vitro inhibition of binding of [3H]colchicine to tubulin (10 uM) at compound concentration of 5 mM; assay type: protein assay
[6] = test system: Panel NCI-60 (60 carcinoma cell lines); experiment: In vitro cytotoxic potency against NCI-60 human tumor cell line was determined; assay type: functional
Outline: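 Tested in the NCI primary in vitro human tumor cell screen. Potency was taken from the dose-response curves, which were also analysed for the differential cytotoxicity pattern typical of antimitotic standard agents.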

SMILES | GI50 [1] [µM] | also measured
COc1ccc(-c2oc3ccccc3c(=O)c2O)cc1OC [3-HYDROXY-3',4'-DIMETHOXYFLAVONE] | 32 | –
COc1cc(OC)c(-c2cc(=O)c3c(O)c(OC)c(OC)c(OC)c3o2)cc1OC | 60 | –
COc1cc(OC)cc(-c2cc(=O)c3c(OC)c(OC)c(OC)c(OC)c3o2)c1 | 30 | –
COc1ccc(-c2oc3c(OC)c(OC)c(OC)c(OC)c3c(=O)c2OC)cc1OC [3,5,6,7,8,3',4'-HEPTAMETHOXYFLAVONE] | > 27 | inhibition [2]: 1%; IC50 [3]: > 40 µM
COc1ccc(-c2cc(=O)c3c(O)c(O)c(OC)cc3o2)cc1O | > 100 | –
COc1ccc(-c2oc3cc(OC)ccc3c(=O)c2O)cc1 | 4.2 | –
COc1c(O)cc2oc(-c3ccc(O)cc3)cc(=O)c2c1O [HISPIDULIN] | 33 | –
COc1ccc(-c2cc(=O)c3ccc(O)cc3o2)c(OC)c1OC | 58 | –
COc1ccc(-c2oc3c(O)c(OC)cc(O)c3c(=O)c2OC)cc1OC | > 100 | –
COc1ccc(-c2cc(=O)c3c(O)c(OC)c(O)c(OC)c3o2)cc1 [NEVADENSIN] | 59 | –
COc1ccc(-c2oc3cc(OC)c(C)c(C)c3c(=O)c2OC)cc1O | 44 | –
COc1ccc(-c2oc3cc(O)cc(O)c3c(=O)c2OC)cc1OCc1ccccc1 | 8.3 | –
COc1ccc2oc(-c3ccc(OC)c(OC)c3OC)cc(=O)c2c1 | 42 | –
COc1cc(OC)c2c(=O)cc(-c3ccc(OC)c(OC)c3OC)oc2c1 | 79 | –
COc1ccc(-c2oc3cc(OC)cc(O)c3c(=O)c2OC)cc1 | 54 | –
COc1cc(-c2cc(=O)c3ccccc3o2)cc(OC)c1OC | 18 | inhibition [2]: 0%; IC50 [3]: > 40 µM
COc1ccc(-c2oc3cc(O)cc(O)c3c(=O)c2OC)cc1O | 1.7 | inhibition [4]: 75%; IC50 [3]: 3 µM; inhibition [5]: 43%
COc1cc(OC)c(-c2oc3ccccc3c(=O)c2O)c(OC)c1 | 5.9 | inhibition [2]: 22%; IC50 [3]: 31 µM
COc1ccc(-c2cc(=O)c3c(O)c(OC)c(O)cc3o2)cc1OC [EUPATILIN] | 15 | inhibition [2]: 6%; IC50 [3]: > 40 µM
O=c1c(O)c(-c2ccc(O)c(O)c2)oc2cc(O)ccc12 [FISETIN] | 18 | –
COc1ccc2c(=O)c(O)c(-c3ccc(OC)c(OC)c3)oc2c1 | 5.5 | inhibition [2]: 0%; IC50 [3]: > 40 µM
COc1cc(-c2cc(=O)c3c(OC)c(OC)c(OC)c(OC)c3o2)cc(OC)c1OC [HEPATAMETHOXYFLAVONE] | 32 | –
COc1ccc(-c2cc(=O)c3c(O)cc(C)cc3o2)cc1OC | > 100 | –
COc1ccc(-c2oc3cc(O)c(OC)cc3c(=O)c2OC)cc1O | 19 | –
COc1ccc(-c2oc3cc(O)cc(O)c3c(=O)c2OC)cc1 [ERMANIN] | 24 | –
COc1cc(-c2oc3c(OC)cc(OC)c(O)c3c(=O)c2OC)cc(OC)c1OC | 19 | –
COc1ccc(-c2oc3cc(OC)c(OC)c(O)c3c(=O)c2O)cc1O | 4 | inhibition [2]: 9%; IC50 [3]: > 40 µM

SMILES | GI50 [1] [µM] | also measured
COc1ccc(-c2cc(=O)c3c(OC)c(OC)c(OC)c(OC)c3o2)cc1 [TANGERETIN] | 54 | –
COc1cc(-c2oc3cc(OC)c(OC)c(O)c3c(=O)c2OC)ccc1O [CHRYSOSPLENOL B] | > 33 | –
COc1cc(O)c2c(=O)c(OC)c(-c3ccc(OC)c(OC)c3)oc2c1 [RETUSIN] | 65 | –
COc1c(OC)c(OC)c2c(=O)cc(-c3ccc(NC(C)=O)cc3)oc2c1OC | – | GI50 [6]: > 100 µM
COc1cc(-c2oc3c(OC)c(O)c(OC)c(O)c3c(=O)c2OC)cc(O)c1OC | 32 | –
COc1c(OC)c(O)c2c(=O)cc(-c3ccc(O)c(O)c3)oc2c1OC [SIDERITIFLAVONE] | 4 | –
COc1cc2oc(-c3ccc(O)cc3)cc(=O)c2c(OC)c1OC | > 100 | –
COc1c(C)c(O)c2c(=O)cc(-c3ccccc3)oc2c1C | > 100 | –
COc1cc(-c2cc(=O)c3c(O)c(OC)c(OC)c(OC)c3o2)ccc1O | 22 | –
COc1ccc(-c2cc(=O)c3c(O)c(OC)c(O)cc3o2)cc1O | 6 | –
COc1ccc(-c2oc3cc(OC)c(OC)c(OC)c3c(=O)c2O)cc1O | 14 | inhibition [2]: 2%; IC50 [3]: > 40 µM
CCOc1cc(O)c2c(=O)c(OC)c(-c3ccc(OC)c(O)c3)oc2c1 | 12 | –
COc1ccc(-c2oc3c(OC)c(OC)c(OC)c(O)c3c(=O)c2OC)cc1OC | 7.1 | inhibition [2]: 4%; IC50 [3]: > 40 µM
COc1ccc(-c2cc(=O)c3cc(O)ccc3o2)c(OC)c1OC | 30 | –
COc1cc(-c2oc3c(OC)c(OC)cc(O)c3c(=O)c2OC)ccc1O [TERNATIN] | 9.5 | inhibition [2]: 0%; IC50 [3]: > 40 µM
COc1ccc(-c2cc(=O)c3c(O)cc(O)cc3o2)c(OC)c1OC | 68 | –
COc1ccc(-c2oc3cc(O)c(C)c(C)c3c(=O)c2OC)cc1O | 12 | –
COc1ccc(-c2cc(=O)c3c(OC)cccc3o2)c(OC)c1OC | 89 | –
COc1cc2oc(-c3ccccc3)cc(=O)c2c(O)c1C | > 100 | –
COc1cc(O)c2c(=O)c(O)c(-c3ccc(OC)c(O)c3)oc2c1 [OMBUINE] | 37 | –
COc1ccc2c(=O)cc(-c3ccc(OC)c(OC)c3OC)oc2c1 | 78 | –
COc1ccc(OC)c(-c2cc(=O)c3c(OC)c(OC)c(OC)c(OC)c3o2)c1 | 24 | –
COc1ccc(-c2cc(=O)c3c(OC)c(O)c(OC)cc3o2)cc1 | 43 | –
COc1ccc(-c2cc(=O)c3c(OC)c(OC)c(OC)cc3o2)cc1 | 28 | –
O=c1c(O)c(-c2ccc(O)c(O)c2)oc2cc(O)cc(O)c12 [QUERCETIN] | 60 | –
COc1ccc(-c2cc(=O)c3c(OC)c(OC)c(OC)c(OC)c3o2)cc1OC [NOBILETIN] | 40 | –
COc1ccc(-c2oc3c(OC)c(OC)c(OC)c(O)c3c(=O)c2OC)cc1O | 0.13 | inhibition [4]: 89%; IC50 [3]: 0.83 µM; inhibition [5]: 59%

SMILES | GI50 [1] [µM] | also measured
COc1ccc(-c2cc(=O)c3c(O)c(OC)c(O)cc3o2)cc1 [PECTOLINARIGENIN] | > 31 | inhibition [2]: 11%; IC50 [3]: > 40 µM
COc1cc(O)c2c(=O)c(OC)c(-c3ccc(OC)c(O)c3)oc2c1 [AYANIN] | 32 | inhibition [2]: 0%; IC50 [3]: > 40 µM
COc1ccc(-c2cc(=O)c3c(O)c(OC)c(OC)c(OC)c3o2)cc1OC [5-DEMETHYLNOBILETIN] | 17 | inhibition [2]: 5%; IC50 [3]: > 40 µM
COc1ccc(-c2oc3cc(O)c(OC)c(O)c3c(=O)c2OC)cc1O [CENTAUREIDIN] | 0.24 | inhibition [4]: 76%; IC50 [3]: 2 µM; inhibition [5]: 35%
COc1ccc(-c2cc(=O)c3c(O)cccc3o2)c(OC)c1OC | 45 | –
COc1ccc(-c2cc(=O)c3c(O)cc(O)cc3o2)cc1OC | 48 | –
COc1ccc(-c2oc3cc(OC)c(O)c(OC)c3c(=O)c2OC)cc1O | 54 | –
COc1cc(-c2oc3c(OC)c(OC)c(OC)c(O)c3c(=O)c2OC)ccc1O | 7.6 | inhibition [2]: 0%; IC50 [3]: > 40 µM
COc1c(OC)c(OC)c2c(=O)cc(-c3ccc(OC(C)C)cc3)oc2c1OC | 11 | –
COc1cc(-c2cc(=O)c3c(O)c(OC)c(OC)c(OC)c3o2)cc(OC)c1OC [GARDENIN] | 19 | inhibition [2]: 0%; IC50 [3]: > 40 µM
O=c1c(O)c(-c2cc(O)c(O)c(O)c2)oc2cc(O)cc(O)c12 [MYRICETIN] | 36 | –
COc1c(O)c(OC)c2oc(-c3ccc(O)c(O)c3)c(OC)c(=O)c2c1O | 20 | –
COc1ccccc1-c1cc(=O)c2ccc(OC)c(OC)c2o1 | 55 | –
COc1cc(-c2oc3c(OC)c(O)c(OC)c(O)c3c(=O)c2OC)cc(OC)c1OC | 54 | inhibition [2]: 6%; IC50 [3]: > 40 µM
COc1ccc(-c2oc3cc(OC(C)=O)cc(OC(C)=O)c3c(=O)c2OC)cc1 | 15 | –
COc1cc(OC)c2c(=O)c(OC)c(-c3ccc(OC)c(O)c3)oc2c1 | > 100 | –
COc1ccc(-c2oc3cc(O)c(OC)c(O)c3c(=O)c2O)cc1 [BETULETOL] | 4.1 | –
COc1c(OC)c(OC)c(-c2cc(=O)c3c(OC)c(OC)c(OC)c(OC)c3o2)c(OC)c1OC | 36 | –
COc1ccc(-c2cc(=O)c3c(OC)c(OC)c(OC)c(OC)c3o2)c(OC)c1 | 26 | –
COc1cc(O)c2c(=O)c(O)c(-c3ccc(O)c(O)c3)oc2c1 [RHAMNETIN] | 8.9 | –
COc1cc2oc(-c3ccc(O)cc3)cc(=O)c2c(OC)c1O | 62 | –
COc1ccc(-c2oc3ccc(C)cc3c(=O)c2O)cc1 | 76 | –
O=c1c(O)c(-c2c(O)cccc2O)oc2cc(O)cc(O)c12 | > 100 | –
COc1cc(-c2oc3c(OC)c(O)c(OC)c(O)c3c(=O)c2OC)ccc1O | 27 | inhibition [2]: 6%; IC50 [3]: > 40 µM
COc1cc(OC)c2c(=O)c(O)c(-c3ccc(OC)c(OC)c3)oc2c1 | 6.6 | inhibition [2]: 0%; IC50 [3]: > 40 µM
